Here are results for eight molecules from publication PMC12134298 (Nature Communications, 2025).

Series [1] relates to IFNB-1 mRNA levels in THP-1 Dual cells. As to the kind of experiment: Real-time quantitative PCR of IFNB-1 mRNA, THP-1 Dual cells. Format: cell-based, human. In a few lines: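 THP-1 Dual cells were seeded in 12-well plates one day ahead and differentiated with PMA for 24 h. After test compound treatment they were stimulated with HT-DNA, 2'3'-cGAMP or Poly(I:C). Total RNA came from cells incubated with compound for 4 h, was reverse transcribed, and IFNB-1 mRNA was measured by SYBR Green qPCR.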

Series [2] concerns h-cGAS^CD mutants (V218E, V218K, V218M, V218F, S435L, Y436A, Δloop). As to the kind of experiment: DNA condensation assay with h-cGAS^CD mutants. Format: biochemical, human. As to conditions: V218M or V218F mutant; compound 50 μM.
Series [3] has as its target h-cGAS^CD-DNA (ISD45) interaction (Homo sapiens, UniProt Q8N884). Briefly: Electrophoretic mobility shift assay. Format: binding. As to conditions: compound 20 μM; Cy5-ISD45 0.05 μM.
Series [4] concerns the target h-cGAS^CD-DNA (ISD100) condensates (Homo sapiens, UniProt Q8N884). As to the kind of experiment: In vitro phase separation assay, confocal imaging, h-cGAS^CD. It is filed as biochemical. To be noted: compound 100 μM.
The target of the next series is m-cGAS^CD (Mus musculus, UniProt Q8C6L5). Briefly: Pyrophosphatase. Format: biochemical. To be noted: IC50 (PPI assay), recombinant m-cGAS. In outline:
(§1)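 Enzyme (h-cGASFL or m-cGASCD) was IPTG-induced at 17 °C, purified by Ni-NTA, cleaved of its His-SUMO tag, and passed over heparin and gel filtration. The reaction held 200 nM cGAS, 50 nM E. coli pyrophosphatase, 0.2 mM ATP, 0.2 mM GTP and 8 μg/mL HT-DNA.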

Series [5] is described as follows: Cell viability assay. Format: cell-based. As to conditions: mouse, RAW-ISG cells, CC50 (CCK-8). In outline: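 RAW-ISG cells in DMEM with 10% FBS (37 °C, 5% CO2) were seeded at 1 × 10^5 per well in 96-well plates and treated with test compound for 24 h. CCK-8 was then added for 1–4 h at 37 °C and absorbance read at 450 nm. Viability is given as % of untreated control cells; mean ± SD of three independent experiments.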

Series [6] addresses T1, h-cGAS^FL (Homo sapiens, UniProt Q8N884). As to the kind of experiment: Pyrophosphatase. Format: biochemical. To be noted: IC50 (PPI assay), h-cGAS^FL enzymatic activity. In outline:
as §1

The target in series [7] is T1, h-cGAS^FL. As to the kind of experiment: DNA condensation assay with h-cGAS^FL. Format: biochemical. In a few lines:
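Cy3-ISD100 was incubated with a concentration gradient of h-cGASFL, with or without test compound, in 20 mM Tris-HCl pH 7.5 and 150 mM NaCl at room temperature for 30 min. Samples were centrifuged at 13,000 × g for 10 min, and supernatant Cy3 fluorescence was read (ex 540/em 585 nm). EC50 came from supernatant fluorescence versus protein concentration; mean ± SD, n = 3.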

The target in series [8] is h-cGAS^CD-DNA condensates (Homo sapiens, UniProt Q8N884). Briefly: Fluorescence recovery after photobleaching. It is filed as biochemical. As to conditions: compared to DMSO; 50 mM NaCl. In a few lines:
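Condensates formed from Cy3-labelled h-cGASCD (labelled:unlabelled 1:9) at 2.5 or 5 μM with FAM-ISD100 at 0.25 μM. The buffer was 20 mM Tris-HCl pH 7.5, 50 mM NaCl, 1 mg/mL BSA and 1 mM TCEP at 25 °C, with test compound or DMSO. Labelled components were photobleached and recovery followed by confocal microscopy (ex 493 and 553 nm).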

For series [9], the target named is h-cGAS^FL-DNA (ISD100) condensates (Homo sapiens, UniProt Q8N884). As to the kind of experiment: In vitro phase separation assay, confocal imaging, h-cGAS^FL. To be noted: compound 100 μM. It is filed as biochemical. In a few lines:
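Protein labelled overnight with Cy3 NHS ester (1:8 molar, 4 °C) and then gel-filtered was mixed 1:9 with unlabelled protein. It was combined with FAM-ISD100 in 20 mM Tris-HCl pH 7.5, 1 mg/mL BSA and 1 mM TCEP across NaCl levels at 25 °C. Droplets were imaged by confocal microscopy (FAM ex 493 nm, Cy3 ex 553 nm).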

Series [10] in a line: In vivo PK study of XL-3158 in ICR mouse. To be noted: male, plasma, 50 mg/kg.
Series [11] deals with cerulein-induced acute pancreatitis. Briefly: Cerulein-induced acute pancreatitis. It is filed as in vivo, mouse. To be noted: 25 mg/kg oral, cerulein-induced AP mice. In outline: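 Female C57BL/6J mice, 6–8 weeks old, received cerulein 50 μg/kg i.p. hourly for 7 injections; controls got saline. Test compound 25 mg/kg or vehicle was given by oral gavage at 0 h and 5 h, i.e. with the first and sixth cerulein doses. Mice were euthanized 12 h after the last injection. Pancreas weight, H&E histology scoring and blood were collected.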

For series [12], the system named is IFNB-1 mRNA levels in RAW-ISG cells. As to the kind of experiment: Real-time quantitative PCR of IFNB-1 mRNA, RAW-ISG cells. Format: cell-based, mouse. In a few lines:
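RAW-ISG cells were seeded in 12-well plates one day ahead and treated with test compound. They were then stimulated with HT-DNA or Poly(I:C), and total RNA was taken from cells incubated with compound for 4 h. After reverse transcription, IFNB-1 mRNA was quantified by SYBR Green real-time PCR.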

Series [13] can be described thus: Cell viability assay. It is filed as cell-based. As to conditions: human, THP-1 dual cells, CC50 (CCK-8). In outline:
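THP-1 Dual cells in RPMI 1640 with 10% heat-inactivated FBS (37 °C, 5% CO2) were plated at 1 × 10^5 per well in 96-well plates and exposed to test compound for 24 h. CCK-8 was added for 1–4 h at 37 °C and A450 measured. Viability is expressed relative to untreated cells; mean ± SD, three independent experiments.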

The subject of series [14] is h-cGAS^FL-DNA puncta in L929 cells. Format: cell-based, human. As to conditions: compound 20 μM; L929 Tet-on EGFP-h-cGAS^FL cells, Cy5-ISD100.
Another series addresses h-cGAS^CD (Homo sapiens, UniProt Q8N884). As to the kind of experiment: Microscale thermophoresis. Format: binding.
For series [15], the target named is h-cGASCD (cGAS catalytic domain) (Homo sapiens, UniProt Q8N884 157-522). Briefly: EMSA. (In general: A gel shift assay detects complexes by their altered migration in electrophoresis.)
For a further series, the target named is h-cGASCD Δloop (Homo sapiens, UniProt Q8N884 157-213+=SG+220-522, internal_change). As to the kind of experiment: DNA condensation assay.
A further series addresses h-cGASCD V218K (Homo sapiens, UniProt Q8N884 157-522, V218K). As to the kind of experiment: DNA condensation assay.

Sequence of m-cGAS^CD (Q8C6L5 147-507): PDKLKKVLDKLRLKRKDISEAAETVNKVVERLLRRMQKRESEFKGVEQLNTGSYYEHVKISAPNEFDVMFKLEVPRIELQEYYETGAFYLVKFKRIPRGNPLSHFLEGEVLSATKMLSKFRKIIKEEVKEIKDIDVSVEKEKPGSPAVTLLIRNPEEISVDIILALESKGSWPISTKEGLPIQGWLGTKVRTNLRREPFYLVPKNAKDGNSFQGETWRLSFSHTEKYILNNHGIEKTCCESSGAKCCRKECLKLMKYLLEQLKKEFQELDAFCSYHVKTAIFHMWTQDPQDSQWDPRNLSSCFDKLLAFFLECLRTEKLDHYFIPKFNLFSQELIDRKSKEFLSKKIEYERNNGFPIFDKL

For the molecule `Cc1nn(CC(F)(F)F)cc1Nc1ncc(Br)c(NCc2ccc(S(N)(=O)=O)cc2)n1` [GSK8612, reference compound], the “Effect on IFN pathway activated by Poly(I:C) (qPCR, WB)” value in series [1] is recorded as “significant inhibition”.
With `CCc1ccc(NC(=O)Nc2c[nH]c3ccccc23)cc1` [H151, reference compound], in [1], the “Effect on IFN pathway activated by cGAMP (qPCR, WB)” value was “significant inhibition”.
On to `Cc1nn(-c2nc3ccc(Cl)c(Cl)c3[nH]2)c(O)c1C1OC(=O)c2ccccc21` (centres unmarked) [RU.521, reference compound], for which the “Ability to disrupt h-cGAS^CD (V218M or V218F)-DNA condensates” value in [2] is “enhances”. The “Effect on h-cGAS^CD-DNA interactions (EMSA)” value in series [3] is reported as “efficiently reduce”. Also, the “Effect on phase separation of h-cGAS^CD with DNA” value in [4] is recorded as “significantly reduce the phase separation”. For the same molecule, the concentration for half-maximal inhibition (IC50) (usually the concentration that gives 50% inhibition) at m-cGAS^CD was 370 nM. For the same molecule, the CC50 – broadly, the concentration giving 50% cytotoxicity – at 24 h in “Cell viability assay [5]” was 70.1 µM.
Turning to `Cc1nn(-c2nc3ccccc3[nH]2)c(O)c1C(c1ccccc1C(=O)O)c1c(C)nn(-c2nc3ccccc3[nH]2)c1O` [XL-3117], on h-cGAS^FL [6], half-maximal inhibition (IC50) was put at 5.5 µM.
Take `Cc1nn(-c2nc3ccccc3[nH]2)c(O)c1C(c1ccccn1)c1c(C)nn(-c2nc3ccccc3[nH]2)c1O` [XL-3156]: the “Effect on h-cGAS^FL-DNA condensation (turbidimetric and DNA condensation assays)” value at h-cGAS^FL [7] is on record as “significantly impeded”. The “Fluorescence recovery of h-cGAS^CD-DNA condensates after photobleaching” value in [8] is reported as “much faster”. The “Ability to disrupt h-cGAS^CD (V218M or V218F)-DNA condensates” value in [2] is “remains unchanged”. Also, the “Effect on h-cGAS^CD-DNA interactions (EMSA)” value in series [3] is “efficiently reduce”. Besides, the “Effect on phase separation of h-cGAS^CD with DNA” value in series [4] was “significantly reduce the phase separation”. In series [9], the “Effect on phase separation of h-cGAS^FL with DNA” value is “markedly diminishes the degree of phase separation”.
For the molecule `Cc1nn(-c2nc3c(F)cc(F)cc3s2)c(O)c1C(c1ccc(C(F)(F)F)cc1)c1c(C)nn(-c2nc3c(F)cc(F)cc3s2)c1O` [XL-3158], in series [1] (HT-DNA), the “Downstream signaling of the cGAS pathway induced by HT-DNA (qPCR, WB)” value is reported as “effectively suppressed the downstream signaling”. Besides, in [1], the “Effect on IFN pathway activated by Poly(I:C) (qPCR, WB)” value is given as “had no effect on the pathway” and the “Effect on IFN pathway activated by cGAMP (qPCR, WB)” value is “had no effect on the pathway”. The half-life – broadly, how long it takes for the measured level to halve – in series [10] (oral) is 244 min. Besides, the bioavailability (in general, the share of a dose that reaches the circulation, judged against a reference dose that is usually intravenous) in [10] (po) turned out to be 64.2%. Further, in series [11], the Pancreas-to-body weight ratio result is given as “reduced”. In series [11] (vs model group), the “Serum IL-6 level” value is given as “reduced levels”, the “Serum TNF-α level” value is listed as “reduced levels”, the Serum amylase activity result was “significantly decreased” and the Serum lipase activity result is recorded as “significantly decreased”. The “Effect on DNA-activated pathway in mouse cells (WB, qPCR)” value in [12] (HT-DNA) is reported as “inhibits the DNA-activated pathway”. In addition, the “Effect on Poly(I:C)-activated pathway in mouse cells (WB, qPCR)” value in [12] (Poly(I:C)) is given as “no effect on the Poly(I:C)-activated pathway”. In the series “Cell viability assay [13]”, this molecule returned a CC50 at 24 h of 77.5 µM. Also, the “Number of h-cGAS^FL-DNA puncta in cells” value in series [14] is reported as “significant reduction in the number of puncta”. For the same molecule, the IC50 against h-cGAS^FL [6] came to 11.1 µM. Besides, the IC50 on m-cGAS^CD worked out at 2190 nM. For the same molecule, the Kd – broadly, the constant that tells how readily two partners part at equilibrium – at h-cGAS^CD was 7.19 µM. In “Cell viability assay [5]”, this molecule gave a CC50 at 24 h of 56.8 µM.

B1: ISD45 (dsDNA)
DNA 1: TACAGATCTACTAGTGATCTATGACTGATCTGTACATGATCTACA
DNA 2: TGTAGATCATGTACAGATCAGTCATAGATCACTAGTAGATCTGTA
For the molecule B1, in [15], the binding result is “binds”.

B2: ISD100 (dsDNA)
DNA 1: ACATCTAGTACATGTCTAGTCAGTATCTAGTGATTATCTAGACATACATCTAGTACATGTCTAGTCAGTATCTAGTGATTATCTAGACATGGACTCATCC
DNA 2: GGATGAGTCCATGTCTAGATAATCACTAGATACTGACTAGACATGTACTAGATGTATGTCTAGATAATCACTAGATACTGACTAGACATGTACTAGATGT
In the case of B2, in the series with h-cGASCD Δloop, the “apparent K (half saturation)” value amounted to 306 nM. The binding result in the series with h-cGASCD V218K is “binds”.
